Measurements as given in publication PMC6267549 (Clinical Pharmacokinetics, 2018).
Entries after “also recorded” stand apart in the source; their conditions may differ. Where two headings read alike, the source gives them in different places. One block for each compound: values may come before it.

Columns and labels:
[1] = SNAC plasma pharmacokinetics after ten once-daily doses of oral semaglutide; type: in vivo, human; details: for tmax,Day10: median (minimum, maximum)
Summary of the method: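 Oral tablets (300 mg SNAC) given once daily, 5 mg semaglutide days 1–5 then 10 mg days 6–10, with 120 mL water after >6 h fast and no intake for 30 min after. K3EDTA plasma sampled, including extra points within 24 h after last dose, stored at -20 °C. SNAC measured by LC-MS/MS after in-line solid-phase preparation against an analogue IS (5.00-2000 ng/mL, fivefold dilution above). AUC24 by linear trapezoid; Cmax and tmax observed.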

[2] = Semaglutide and SNAC urine bioanalysis / renal clearance; type: in vivo, human; details: for CLR: based on 0–36 h after the tenth dosing, geometric mean (CV)
Summary of the method: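 Urine collected pre-dose day 1 and fractionated over set intervals on days 10–11 after the tenth dose, then stored at -20 °C. 1% Triton X-100 added, 1 part per 9 parts urine. Semaglutide and SNAC quantified by the plasma LC-MS/MS methods with ranges corrected by 1.111. Renal clearance derived over 0–36 h after the tenth dose.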

[3] = Effect of haemodialysis on semaglutide and SNAC exposure in subjects with ESRD; type: in vivo, human
Summary of the method: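 ESRD subjects on haemodialysis three times weekly, started right after dosing (blood flow 500-600 mL/min, ultrafiltration 0-23 mL/min, low- or high-flux membranes). Semaglutide: observed AUC 144–148 h during day-16 dialysis divided by predicted AUC, with λz taken from inter-dialysis plasma levels at 76, 96, 120 and 144 h. SNAC: AUC4 on dialysis day 9 vs non-dialysis day 10, compared by log-scale linear model (dialysis, subject fixed).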

[4] = subcutaneous administration; monkeys; cited from earlier work
[5] = type: in vivo, human; details: once-daily oral semaglutide, not characterised in the trial
Summary of the method: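 Ten once-daily oral doses given, 5 mg for 5 days then 10 mg for 5 days, fasted. Plasma sampled pre-dose and to 504 h after the last dose, K3EDTA, stored at -20 °C. Semaglutide measured by LC-MS/MS after protein precipitation (0.729-60.8 nmol/L, 1/concentration² weighting). t½ = ln(2)/λz, with λz from log-linear regression on the terminal phase.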

[6] = subcutaneous administration; humans; cited from earlier work
[7] = subcutaneous administration; rats; cited from earlier work
[8] = mild renal impairment vs normal renal function
[9] = moderate renal impairment vs normal renal function
[10] = severe renal impairment vs normal renal function

- AUC24,Day10 ([1]; ESRD (n = 11), after tenth dose, geometric mean (CV)): 1471.4 (27.0) nmol·h/L
- tmax,Day10 ([1]; ESRD (n = 11), after tenth dose): 0.83 (0.17, 5.00) h
- estimated ratio Cmax,Day10 ([1]; ESRD vs normal renal function): 0.79
- estimated ratio of the AUC24,Day10 ([1]; ESRD vs normal renal function): 1.32
- AUC24,Day10 ([1]; mild renal impairment (n = 12), after tenth dose, geometric mean (CV)): 1311.6 (31.5) nmol·h/L
- tmax,Day10 ([1]; mild renal impairment (n = 12), after tenth dose): 0.58 (0.33, 2.50) h
- estimated ratio Cmax,Day10 [1, 8]: 0.94
- estimated ratio of the AUC24,Day10 [1, 8]: 1.19
- AUC24,Day10 ([1]; moderate renal impairment (n = 12), after tenth dose, geometric mean (CV)): 1335.9 (34.6) nmol·h/L
- tmax,Day10 ([1]; moderate renal impairment (n = 12), after tenth dose): 0.67 (0.33, 6.00) h
- estimated ratio Cmax,Day10 [1, 9]: 0.70
- estimated ratio of the AUC24,Day10 [1, 9]: 1.30
- AUC24,Day10 ([1]; normal renal function (n = 24), after tenth dose, geometric mean (CV)): 1028.8 (29.2) nmol·h/L
- tmax,Day10 ([1]; normal renal function (n = 24), after tenth dose): 0.75 (0.33, 3.00) h
- Cmax ([1]; read-out: Cmax,Day10, ESRD (n = 11), after tenth dose, geometric mean (CV)): 936 nM
- AUC24,Day10 ([1]; severe renal impairment (n = 12), after tenth dose, geometric mean (CV)): 1522.8 (31.8) nmol·h/L
- tmax,Day10 ([1]; severe renal impairment (n = 12), after tenth dose): 0.67 (0.17, 1.00) h
- estimated ratio Cmax,Day10 [1, 10]: 1.06
- estimated ratio of the AUC24,Day10 [1, 10]: 1.49
- CLR ([2]; ESRD (n = 11)): 0.01 (508.51) L/h
- CLR ([2]; mild renal impairment (n = 12)): 0.08 (87.88) L/h
- CLR ([2]; moderate renal impairment (n = 12)): 0.09 (92.63) L/h
- CLR ([2]; normal renal function (n = 24)): 0.06 (104.33) L/h
- CLR ([2]; severe renal impairment (n = 12)): 0.04 (98.22) L/h
- estimated ratio of AUC4 on day 9 during haemodialysis to AUC4 on day 10 ([3]; haemodialysis vs no haemodialysis): 0.95
Compound: O=C([O-])CCCCCCCNC(=O)c1ccccc1O.[Na+] [SNAC, sodium N-(8-[2-hydroxybenzoyl]amino) caprylate]

- time to reach steady state (predicted) [5]: 4–5 weeks
- AUC144–148 h,dial/AUC144–148 h,pred (estimated ratio) ([3]; observed during haemodialysis (day 16) over predicted): 0.97
Compound: CC[C@H](C)[C@H](NC(=O)[C@H](Cc1ccccc1)NC(=O)[C@H](CCC(=O)O)NC(=O)[C@H](CCCCNC(=O)COCCOCCNC(=O)COCCOCCNC(=O)CC[C@H](NC(=O)CCCCCCCCCCCCCCCCC(=O)O)C(=O)O)NC(=O)[C@H](C)NC(=O)[C@H](C)NC(=O)[C@H](CCC(N)=O)NC(=O)CNC(=O)[C@H](CCC(=O)O)NC(=O)[C@H](CC(C)C)NC(=O)[C@H](Cc1ccc(O)cc1)NC(=O)[C@H](CO)NC(=O)[C@H](CO)NC(=O)[C@@H](NC(=O)[C@H](CC(=O)O)NC(=O)[C@H](CO)NC(=O)[C@@H](NC(=O)[C@H](Cc1ccccc1)NC(=O)[C@@H](NC(=O)CNC(=O)[C@H](CCC(=O)O)NC(=O)C(C)(C)NC(=O)[C@@H](N)Cc1cnc[nH]1)[C@@H](C)O)[C@@H](C)O)C(C)C)C(=O)N[C@@H](C)C(=O)N[C@@H](Cc1c[nH]c2ccccc12)C(=O)N[C@@H](CC(C)C)C(=O)N[C@H](C(=O)N[C@@H](CCCNC(=N)N)C(=O)NCC(=O)N[C@@H](CCCNC(=N)N)C(=O)NCC(=O)O)C(C)C [semaglutide]
- intact semaglutide in urine [4]: not detected
- intact semaglutide in urine, of the administered dose [6]: 3.1%
- detection in urine ([2]; urine samples days 10–11, except one subject in the ESRD group): not detected in urine; also recorded: not generally detected
- intact semaglutide in urine, of the administered dose [7]: less than 1%
